Reference: ChEMBL document CHEMBL1165950, “Design and synthesis of new potent anticancer pyrazoles with high FLT3 kinase inhibitory selectivity” (Bioorg Med Chem, 2010)

Experiments:
Type in all cases: functional
[1] = Growth inhibition of human […] cells after 48 hrs by sulforhodamine B assay; conditions: for CC50: read-out: LC50 (the source's name)
Outline: (§1)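 NCI 60-cell screen, five-dose mode. Cells grown in RPMI 1640 with 5% FBS and 2 mM L-glutamine and plated at 5000-40,000 cells/well according to doubling time. After 24 h preincubation, a Tz plate was TCA-fixed. Five concentrations (10-fold or 1/2 log dilutions) were applied for 48 h at 37 °C. SRB staining read at 515 nm. IC50 taken from [(Ti-Tz)/(C-Tz)]×100 = 50.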

SW-620 [2] = test: Cytotoxicity against human SW620 cells assessed as cell growth at 1 uM after 48 hrs by sulforhodamine B assay; conditions: SW-620, 48 h, read-out: Activity
SNB-75 = test: Growth inhibition of human SNB75 cells after 48 hrs by sulforhodamine B assay; conditions: SNB-75, 48 h; for CC50: read-out: LC50 (the source's name); outline: as §1
A498 = test: Cytotoxicity against human A498 cells assessed as cell growth at 1 uM after 48 hrs by sulforhodamine B assay; conditions: A498, 48 h, read-out: Activity
Outline: (§2)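 NCI-60 five-dose screen. Cells were grown in RPMI 1640 with 5% FBS and 2 mM L-glutamine, plated at 5000–40,000 cells/well and preincubated for 24 h. Time-zero plates were TCA-fixed. DMSO-solubilized drug was added at five concentrations (10-fold or ½-log serial dilutions) for 48 h at 37 °C, 5% CO2. Cells were TCA-fixed, stained with 0.4% SRB and read at 515 nm. Percent growth used time-zero, control and test absorbances.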

NCI-H460 = test: Growth inhibition of human NCI-H460 cells after 48 hrs by sulforhodamine B assay; conditions: NCI-H460, 48 h; for CC50: read-out: LC50 (the source's name); outline: as §1
PC-3 = test: Cytotoxicity against human PC3 cells assessed as cell growth at 0.01 uM after 48 hrs by sulforhodamine B assay; conditions: PC-3, 48 h, read-out: Activity
UACC-257 [3] = test: Cytotoxicity against human UACC257 cells assessed as cell growth at 100 nM after 48 hrs by sulforhodamine B assay; conditions: UACC-257, 48 h, read-out: Activity
SN12C = test: Cytotoxicity against human SN12C cells assessed as cell growth at 0.001 uM after 48 hrs by sulforhodamine B assay; conditions: read-out: Activity
[4] = Growth inhibition of human NCI60 cells at 10 uM after 48 hrs by sulforhodamine B assay relative to control; conditions: NCI60, 48 h, read-out: GI
Outline: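 Single-dose NCI screen at 10 µM across the 60-line panel, 48 h exposure at 37 °C after a 24 h preincubation. Adherent cells were fixed with cold TCA and stained with 0.4% SRB, and absorbance was read at 515 nm. Inhibition % was taken as 100 minus growth %, and the mean across all lines was reported.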

K562 = test: Cytotoxicity against human K562 cells assessed as cell growth at 10 uM after 48 hrs by sulforhodamine B assay; conditions: K562, 48 h, read-out: Activity
SK-MEL-2 [5] = test: Cytotoxicity against human SK-MEL-2 cells assessed as cell growth at 0.01 uM after 48 hrs by sulforhodamine B assay; conditions: SK-MEL-2, 48 h, read-out: Activity
CCRF-CEM = test: Cytotoxicity against human CCRF-CEM cells assessed as cell growth at 10 uM after 48 hrs by sulforhodamine B assay; conditions: read-out: Activity; outline: as §2
EKVX = test: Cytotoxicity against human EKVX cells assessed as cell growth at 10 uM after 48 hrs by sulforhodamine B assay; conditions: read-out: Activity
SW-620 [6] = test: Cytotoxicity against human SW620 cells assessed as cell growth at 0.01 uM after 48 hrs by sulforhodamine B assay; conditions: SW-620, 48 h, read-out: Activity
NCI/ADR-RES [7] = test: Cytotoxicity against human NCI/ADR-RES cells assessed as cell growth at 10 uM after 48 hrs by sulforhodamine B assay; conditions: read-out: Activity
NCI-H322M = test: Growth inhibition of human NCI-H322M cells after 48 hrs by sulforhodamine B assay; conditions: for CC50: read-out: LC50 (the source's name); outline: as §1
UACC-257 [8] = test: Cytotoxicity against human UACC257 cells assessed as cell growth at 10 uM after 48 hrs by sulforhodamine B assay; conditions: UACC-257, 48 h, read-out: Activity
U-251 = test: Cytotoxicity against human U251 cells assessed as cell growth at 0.001 uM after 48 hrs by sulforhodamine B assay; conditions: U-251, 48 h, read-out: Activity
SF-295 [9] = test: Cytotoxicity against human SF295 cells assessed as cell growth at 0.01 uM after 48 hrs by sulforhodamine B assay; conditions: SF-295, 48 h, read-out: Activity
SK-MEL-2 [10] = test: Cytotoxicity against human SK-MEL-2 cells assessed as cell growth at 100 nM after 48 hrs by sulforhodamine B assay; conditions: SK-MEL-2, 48 h, read-out: Activity
MDA-MB-435 = test: Cytotoxicity against human MDA-MB-435 cells assessed as cell growth at 10 uM; conditions: read-out: Activity
Outline: (§3)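 NCI-60 screen: cells grown in RPMI 1640 with 5% FBS and 2 mM L-glutamine, plated at 5000–40,000 cells/well according to doubling time, and preincubated 24 h at 37 °C, 5% CO2. The single 10 µM dose (DMSO stock) was added, then incubated 48 h. Cells were TCA-fixed and stained with 0.4% SRB, read at 515 nm, and growth % calculated against time-zero and control plates.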

OVCAR-3 = test: Cytotoxicity against human OVCAR-3 cells assessed as cell growth at 100 nM after 48 hrs by sulforhodamine B assay; conditions: OVCAR-3, 48 h, read-out: Activity
SF-539 = test: Cytotoxicity against human SF539 cells assessed as cell growth at 0.001 uM after 48 hrs by sulforhodamine B assay; conditions: SF-539, 48 h, read-out: Activity
NCI-H23 = test: Cytotoxicity against human NCI-H23 cells assessed as cell growth at 10 uM; conditions: read-out: Activity; outline: as §3
KM12 [11] = test: Cytotoxicity against human KM12 cells assessed as cell growth at 10 uM after 48 hrs by sulforhodamine B assay; conditions: KM12, 48 h, read-out: Activity
NCI-H522 = test: Cytotoxicity against human NCI-H522 cells assessed as cell growth at 10 uM; conditions: read-out: Activity; outline: as §3
NCI/ADR-RES [12] = test: Cytotoxicity against human NCI/ADR-RES cells assessed as cell growth at 100 nM after 48 hrs by sulforhodamine B assay; conditions: read-out: Activity
SK-MEL-5 = test: Cytotoxicity against human SK-MEL-5 cells assessed as cell growth at 10 uM; conditions: read-out: Activity; outline: as §3
KM12 [13] = test: Cytotoxicity against human KM12 cells assessed as cell growth at 1 uM after 48 hrs by sulforhodamine B assay; conditions: KM12, 48 h, read-out: Activity
UACC-257 [14] = test: Cytotoxicity against human UACC257 cells assessed as cell growth at 10 uM; conditions: read-out: Activity; outline: as §3
LOX IMVI = test: Growth inhibition of human LOXIMVI cells after 48 hrs by sulforhodamine B assay; conditions: for CC50: read-out: LC50 (the source's name); outline: as §1
SF-295 [15] = test: Cytotoxicity against human SF295 cells assessed as cell growth at 10 uM; conditions: read-out: Activity; outline: as §3
SR = test: Cytotoxicity against human SR cells assessed as cell growth at 10 uM; conditions: read-out: Activity; outline: as §3

COc1cc(C)cc(-c2c(-c3ccnc(-c4ccc(C(C)=O)cc4)c3)cnn2CC#N)c1
GI50 [1]: 2.59 µM | TGI [1]: 9.02 µM | CC50 [1]: > 100 µM | growth at 1 µM (SW-620 [2]): 12% | GI50 (SNB-75): 2.08 µM | CC50 (SNB-75): > 100 µM | growth at 1 µM (A498): 17% | GI50 (NCI-H460): 2.41 µM | CC50 (NCI-H460): > 100 µM | growth at 0.01 µM (PC-3): 88% | growth at 0.1 µM (UACC-257 [3]): 81% | growth at 0.001 µM (SN12C): 94% | inhibition of growth at 10 µM [4]: 33.4% | growth at 10 µM (K562): 15% | growth at 0.01 µM (SK-MEL-2 [5]): 90% | growth at 10 µM (CCRF-CEM): 14% | growth at 10 µM (EKVX): 46% | growth at 0.01 µM (SW-620 [6]): 88% | growth at 10 µM (NCI/ADR-RES [7]): 11% | GI50 (NCI-H322M): > 100 µM | TGI (NCI-H322M): > 100 µM | CC50 (NCI-H322M): > 100 µM | growth at 10 µM (UACC-257 [8]): 36% | growth at 0.001 µM (U-251): 104% | growth at 0.01 µM (SF-295 [9]): 98% | growth at 0.1 µM (SK-MEL-2 [10]): 103% | growth at 10 µM (MDA-MB-435): 10.6% | growth at 0.1 µM (OVCAR-3): 92% | growth at 0.001 µM (SF-539): 92% | growth at 10 µM (NCI-H23): 83.7% | growth at 10 µM (KM12 [11]): 10% | growth at 10 µM (NCI-H522): 45% | growth at 0.1 µM (NCI/ADR-RES [12]): 83% | growth at 10 µM (SK-MEL-5): 49.2% | growth at 1 µM (KM12 [13]): 9% | growth at 10 µM (UACC-257 [14]): 92.8% | GI50 (LOX IMVI): 3.39 µM | TGI (LOX IMVI): > 100 µM | CC50 (LOX IMVI): > 100 µM | growth at 10 µM (SF-295 [15]): 93.2% | growth at 10 µM (SR): 25%

Cc1cc(O)cc(-c2nn(CC#N)cc2-c2ccnc(-c3ccc(Oc4ccccc4)cc3)c2)c1
GI50 [1]: 2.25 µM | TGI [1]: 6.52 µM | CC50 [1]: > 100 µM | growth at 1 µM (SW-620 [2]): -52% | GI50 (SNB-75): 3.82 µM | TGI (SNB-75): 17.1 µM | CC50 (SNB-75): 42 µM | growth at 1 µM (A498): 26% | GI50 (NCI-H460): 1.87 µM | TGI (NCI-H460): 3.58 µM | CC50 (NCI-H460): 6.85 µM | growth at 0.01 µM (PC-3): 86% | growth at 0.1 µM (UACC-257 [3]): 84% | growth at 0.001 µM (SN12C): 94% | inhibition of growth at 10 µM [4]: 46.6% | growth at 10 µM (K562): -2% | growth at 0.01 µM (SK-MEL-2 [5]): 99% | growth at 10 µM (CCRF-CEM): 14% | growth at 10 µM (EKVX): -41% | growth at 0.01 µM (SW-620 [6]): 88% | growth at 10 µM (NCI/ADR-RES [7]): -52% | GI50 (NCI-H322M): 5.68 µM | TGI (NCI-H322M): 19.2 µM | CC50 (NCI-H322M): 48.6 µM | growth at 10 µM (UACC-257 [8]): -93% | growth at 0.001 µM (U-251): 97% | growth at 0.01 µM (SF-295 [9]): 94% | growth at 0.1 µM (SK-MEL-2 [10]): 101% | growth at 10 µM (MDA-MB-435): 60.5% | growth at 0.1 µM (OVCAR-3): 93% | growth at 0.001 µM (SF-539): 88% | growth at 10 µM (NCI-H23): 42.6% | growth at 10 µM (KM12 [11]): -100% | growth at 10 µM (NCI-H522): 36% | growth at 0.1 µM (NCI/ADR-RES [12]): 95% | growth at 10 µM (SK-MEL-5): 64.3% | growth at 1 µM (KM12 [13]): -39% | growth at 10 µM (UACC-257 [14]): 71.7% | GI50 (LOX IMVI): 1.87 µM | TGI (LOX IMVI): 3.39 µM | CC50 (LOX IMVI): 6.13 µM | growth at 10 µM (SF-295 [15]): 77.7% | growth at 10 µM (SR): 32.4%
